High-throughput results from PubChem BioAssay.
hDAT+cocaine = changed hDAT dopamine uptake under cocaine IC80, either direction, primary screen, cocaine antagonist project, cell-based, LLC-PK1 hDAT, [14C]-dopamine uptake, MLSMR; Sodium-dependent dopamine transporter (Homo sapiens), Q01959; LLC-PK1 hDAT cells, [14C]-dopamine uptake with cocaine IC80; actives deviate in either direction; B-score at 10 µM; hit rate 1.3% among 110,000; AID 449768, 2010;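 active = Z score or B-score, a plate-position-corrected score, falls beyond the plate's 99.7% confidence bounds, in either direction; inactive = both scores lie inside the 99.7% bounds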;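 note: scored against the spread of the other compound wells on the same plate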
EphB4 antag = EphB4-ephrin-B2 interaction antagonists, primary screen, biochemical, TNYL-RAW peptide probe, fluorescence polarization; Ephrin type-B receptor 4 (Homo sapiens), P54760; EphB4 LBD / TNYL-RAW-Alexa532 peptide; inhibition, % at 7 µM; hit rate 0.15% among 97,000; AID 720, 2007;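 active = inhibition above the screen-wide mean inhibition plus 3 SD, cut at about 15% in these data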;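 note: 0% = DMSO wells and 100% = excess unlabeled TNYL-RAW peptide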
Rev-RRE block = HIV-1 Rev-RRE binding inhibitors, primary screen, biochemical, FRET, protein-RNA interaction; hit rate 0.79% among 97,000; inhibition, % at 8 µM; Rev peptide-RRE RNA binding;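 active = inhibition above the screen-wide mean plus 3 SD, cut at about 35% in these data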;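 note: 0% = median DMSO wells and 100% = median Neomycin B control wells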
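Material: labelled RRE RNA duplex and labelled Rev peptide / Buffer or medium: HEPES pH 7.5 salt buffer with EDTA / Compound dosing: single point, 8 µM final nominal compound concentration / Benchmarks: DMSO low control, neomycin B high control / Timing: 5 min preincubation and 15 min binding, 25 °C / Technique: FRET fluorescence readout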
Cav3 T inh = Cav3.2 calcium influx blockers – cell-based, Fluo-4 calcium fluorescence, FDSS, MLSMR library, primary screen; Voltage-dependent T-type calcium channel subunit alpha-1H (Homo sapiens), O95180; Cav3.2-expressing cells; active compounds read low; B-score at 10 µM; hit rate 4% among 100,000;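 active = single-dose well whose peak fluorescence ratio is a statistical outlier from its plate by either plate-standardised score or position-corrected B-score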
Target sequence (O95180 whole entry, looked up): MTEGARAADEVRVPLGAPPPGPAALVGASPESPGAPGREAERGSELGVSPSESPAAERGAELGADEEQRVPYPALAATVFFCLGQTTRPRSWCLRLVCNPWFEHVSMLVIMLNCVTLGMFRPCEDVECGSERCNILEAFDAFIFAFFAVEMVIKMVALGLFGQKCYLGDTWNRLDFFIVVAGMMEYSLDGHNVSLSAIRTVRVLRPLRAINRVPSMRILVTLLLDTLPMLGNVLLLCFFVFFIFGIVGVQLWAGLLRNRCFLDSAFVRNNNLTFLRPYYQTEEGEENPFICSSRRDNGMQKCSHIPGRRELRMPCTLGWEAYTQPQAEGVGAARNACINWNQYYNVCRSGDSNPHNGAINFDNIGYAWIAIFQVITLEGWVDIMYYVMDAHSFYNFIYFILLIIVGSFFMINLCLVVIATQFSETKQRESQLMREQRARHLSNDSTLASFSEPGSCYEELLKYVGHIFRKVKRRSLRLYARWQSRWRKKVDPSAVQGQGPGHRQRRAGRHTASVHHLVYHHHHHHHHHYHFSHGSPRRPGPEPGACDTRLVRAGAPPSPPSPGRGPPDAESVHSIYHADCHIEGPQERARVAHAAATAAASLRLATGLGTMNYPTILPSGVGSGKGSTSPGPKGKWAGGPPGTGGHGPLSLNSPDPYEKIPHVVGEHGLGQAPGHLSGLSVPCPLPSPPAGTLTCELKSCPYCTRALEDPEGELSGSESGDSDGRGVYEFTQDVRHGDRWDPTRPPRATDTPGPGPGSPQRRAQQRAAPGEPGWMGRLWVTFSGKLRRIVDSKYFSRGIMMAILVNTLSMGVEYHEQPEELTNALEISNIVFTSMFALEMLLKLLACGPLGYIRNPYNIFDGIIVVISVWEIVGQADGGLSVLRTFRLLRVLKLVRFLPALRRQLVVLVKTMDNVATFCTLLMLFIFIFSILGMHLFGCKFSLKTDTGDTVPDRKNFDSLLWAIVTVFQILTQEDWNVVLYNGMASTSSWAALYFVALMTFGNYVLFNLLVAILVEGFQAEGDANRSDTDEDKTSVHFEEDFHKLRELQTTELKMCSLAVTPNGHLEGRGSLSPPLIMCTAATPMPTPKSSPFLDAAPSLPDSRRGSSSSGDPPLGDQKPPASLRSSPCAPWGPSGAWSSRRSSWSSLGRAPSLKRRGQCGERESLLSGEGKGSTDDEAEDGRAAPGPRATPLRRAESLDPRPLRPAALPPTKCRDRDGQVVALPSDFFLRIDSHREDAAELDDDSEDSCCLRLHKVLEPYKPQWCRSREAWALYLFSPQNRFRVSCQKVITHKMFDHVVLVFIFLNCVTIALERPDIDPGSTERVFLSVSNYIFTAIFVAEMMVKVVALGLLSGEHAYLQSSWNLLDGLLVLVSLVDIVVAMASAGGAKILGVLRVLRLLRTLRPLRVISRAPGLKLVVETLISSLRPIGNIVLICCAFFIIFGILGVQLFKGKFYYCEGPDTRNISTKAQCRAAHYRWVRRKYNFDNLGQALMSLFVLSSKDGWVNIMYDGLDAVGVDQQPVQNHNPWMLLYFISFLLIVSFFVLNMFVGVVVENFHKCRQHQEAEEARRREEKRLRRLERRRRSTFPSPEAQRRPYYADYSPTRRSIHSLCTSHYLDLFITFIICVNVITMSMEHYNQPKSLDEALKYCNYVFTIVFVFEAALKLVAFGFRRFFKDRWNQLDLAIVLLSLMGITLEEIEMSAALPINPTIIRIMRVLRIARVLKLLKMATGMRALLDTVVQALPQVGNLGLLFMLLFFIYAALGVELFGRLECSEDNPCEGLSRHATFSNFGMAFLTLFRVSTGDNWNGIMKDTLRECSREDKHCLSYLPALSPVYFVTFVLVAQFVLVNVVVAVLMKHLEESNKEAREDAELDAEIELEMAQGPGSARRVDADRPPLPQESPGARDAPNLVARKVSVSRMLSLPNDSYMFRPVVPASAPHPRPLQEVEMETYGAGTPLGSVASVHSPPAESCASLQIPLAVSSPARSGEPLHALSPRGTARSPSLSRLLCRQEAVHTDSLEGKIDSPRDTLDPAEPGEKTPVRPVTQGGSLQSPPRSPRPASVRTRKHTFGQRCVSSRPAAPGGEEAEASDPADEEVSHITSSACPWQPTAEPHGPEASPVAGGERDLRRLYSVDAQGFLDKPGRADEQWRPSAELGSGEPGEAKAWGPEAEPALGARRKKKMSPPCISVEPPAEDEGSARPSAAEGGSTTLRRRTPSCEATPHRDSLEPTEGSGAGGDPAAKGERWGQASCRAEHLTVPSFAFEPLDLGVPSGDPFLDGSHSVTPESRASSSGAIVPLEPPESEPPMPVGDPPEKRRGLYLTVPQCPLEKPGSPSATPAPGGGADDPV
Starred values were filed as active, the others as inactive; nt = no result shown; [ ] = another dose, or the depositor's remark. This is a sample that favours compounds with a hit; in the whole collection about 5.4% have one here.

SMILES | hDAT+cocaine | EphB4 antag | Rev-RRE block | Cav3 T inh
COc1ccc(C(=O)Nc2nc(-c3cccs3)cs2)cc1 | -0.055 | -2 | 14 | -8.9*
Cc1ccccc1NC(=O)CN(C)S(=O)(=O)c1cccc2cccnc12 | 0.15 | 3 | 6 | 0.017
O=C(Nc1nnc(C2CC2)s1)c1cccc(S(=O)(=O)N2CC(c3ccccc3)CC2=O)c1 (stereo unspecified) | -0.24 | 0 | 3 | -0.7
COc1ccc(-c2nnc(SCC(=O)c3ccc[nH]3)o2)cc1 | 0.73 | -3 | 3 | 0.72
CCOc1ccc(-n2ccnc2SCC(=O)NCc2ccc3c(c2)OCO3)cc1 | 0.23 | 0 | 8 | -2.7
COc1cccc(Oc2cn[nH]c2-c2ccc(OC)cc2O)c1 | -0.36 | -6 | 7 | -4.9*
O=C(O)C1C2C=CC3(CN(Cc4ccncc4)C(=O)C13)O2 (stereo unspecified) | -8.7* | nt | nt | -0.24
O=C(CNC(=O)c1ccccc1F)OC(C(=O)Nc1cc(C(F)(F)F)ccc1Cl)c1ccccc1 (stereo unspecified) | 0.085 | -1 | 6 | -5.4*
COc1cccc(-n2c(SCC(=O)N3CCCC3)nc3c([nH]c4ccccc43)c2=O)c1 | nt | -2 | 7 | nt
C[C@]12CC[C@@H]3c4ccc(O)cc4CC[C@H]3[C@@H]1C[C@@H](O)[C@@H]2O | -0.83 | nt | nt | -4.6*
COc1cccc(C(c2sc3nc(C)nn3c2O)N2CCN(c3ccccc3F)CC2)c1 (stereo unspecified) | 2.7* | nt | nt | -2.1
Cc1ccc(S(=O)(=O)n2ccc(-c3cccc(OCc4c(F)cccc4Cl)c3)n2)cc1 | -0.0084 | 0 | 11 | -0.81
O=C(CN1c2cccc3cccc(c23)S1(=O)=O)NCc1ccc2c(c1)OCO2 | 0.073 | -6 | 3 | 0.055
O=C1C=C(c2cccc(O)c2)CCC1 | 0.013 | nt | nt | 1.1
O=C(NCC(=O)N(Cc1ccco1)C(C(=O)NC1CCCC1)c1ccncc1)c1cccs1 (stereo unspecified) | -0.21 | 6 | 7 | 0.074
Cc1nc(CS(=O)(=O)c2ccc(Cl)cc2)cc(Sc2ccccc2Cl)n1 | 0.53 | -1 | 14 | -4.5*
Nc1ccc2oc3ccc(N)cc3c(=O)c2c1 | 0.0076 | -2 | 37* | 1
CC1Cc2ccccc2N1C(=O)CSc1nc2c(c(=O)n(C)c(=O)n2C)n1Cc1ccc(F)cc1 (stereo unspecified) | -6.9* | 2 | 11 | 0.33
O=C(CSc1ncn(-c2ccccc2)n1)Nc1nc2c(s1)CCCC2 | 0.8 | 0 | 4 | -4.2*
COCc1nnc(NC(=O)CSCc2ccccc2)s1 | -0.056 | 4 | 6 | 0.0025
CCC1Oc2ccc(C)cc2N(CC(=O)NCc2cccc(OC)c2)C1=O (stereo unspecified) | 0.78 | 0 | 9 | -1.1
CCOC(=O)C1CCCN(C(=O)c2cc(Nc3ccc(OC)cc3)nc3ccccc23)C1 (stereo unspecified) | 1.9 | 7 | 9 | -5.5*
C[C@H](NC(=O)c1ccccc1Cl)C(=O)OC(C(=O)Nc1cc(C(F)(F)F)ccc1Cl)c1ccccc1 (stereo partly specified) | 0.16 | -4 | 13 | -8.4*
O=C(CSc1nnc(-c2ccc(O)cc2)n1Cc1ccco1)c1cccs1 | 0.21 | 6 | 9 | 0.027
CC(C)c1nc(-c2c(N)n(C)c(=O)n(C)c2=O)sc1C(=O)C(C)(C)C | -0.93 | nt | nt | 0.014
SMILES | hDAT+cocaine | EphB4 antag | Rev-RRE block | Cav3 T inh
CC1(C)CC(=O)c2c(nc(SCC(=O)Nc3nsc(-c4ccccc4)n3)c(C#N)c2-c2ccccc2)C1 | -0.2 | 3 | 8 | -2.4*
CCOC(=O)c1cc(C)n(CCc2ccccc2)c1C | nt | 6 | 5 | -3.8*
Cc1cccc(NC(=O)CSc2nnc(CSc3nc(C)cc(C)n3)n2Cc2ccco2)c1 | 2.8* | 1 | 3 | -3.1
COCC(C)NC(=O)CSc1nc(-c2ccccc2)c(-c2ccccc2)o1 (stereo unspecified) | 0.37 | -2 | 3 | -2.4
C=CCNC(=O)c1onc(CSc2ccc(F)cc2)c1C(=O)NCCOC | 0.47 | 4 | 4 | 1.5
Cc1cccc(/C=N\NC(=O)c2csnn2)c1 | 0.45 | 4 | 10 | 0.26
COc1ccc(C(C(=O)NC2CCCCC2)N(Cc2cccs2)C(=O)Cc2c[nH]c3ccccc23)cc1 (stereo unspecified) | 0.67 | -3 | -1 | -6.4*
CN1C(=O)NC(NC(=O)c2cccs2)(C(F)(F)F)C1=O (stereo unspecified) | -0.48 | 5 | 2 | -0.28
CCNc1nc(NC(C)C)nc(N(C#N)CCOc2ccc(Cl)cc2Cl)n1 | 0.3 | -7 | 6 | -9.4*
CC(C)c1ccc(NC(=O)COc2nnc(-c3cccs3)c(-c3cccs3)n2)cc1 | -0.36 | -1 | 12 | -5.1*
O=C(Nc1ccc2c(c1)OCCO2)c1ccccc1F | -1.8* | 0 | 7 | 0.076
S=C(NCCSCc1ccc(Cl)cc1)Nc1ccccc1 | nt | -2 | 5 | nt
O=C(Nc1ccccc1C(=O)N1CCOCC1)c1ccncc1 | -0.51 | 15* | 11 | 0.81
CN(CCC#N)CC(=O)Nc1ccc(NC(=O)CN(C)CCC#N)cc1 | -0.94 | 9 | 7 | 0.87
O=C(CCn1c(=O)[nH]c2ccsc2c1=O)Nc1ccc(F)c(F)c1 | -0.86 | 1 | 5 | 0.34
O=C(c1cc(-c2ccco2)nn1-c1cccc(Cl)c1)N1CCCCC1 | 0.46 | -5 | 9 | -5.9*
CCn1c2ccccc2c2cc(N)ccc21 | 0.0029 | 0 | 57* | -0.13
COc1ccc2c(c1)c(CC(=O)OCC(=O)O)c(C)n2C(=O)c1ccc(Cl)cc1 | 0.6 | nt | nt | -0.44
CCc1nnc(NC(=O)CSc2nnc(-c3ccccc3O)n2-c2ccc(C)cc2C)s1 | -0.14 | 7 | 5 | -9*
COc1ccc(CCNC(=O)c2nnc(Cc3ccc(Cl)cc3)o2)cc1OC | -0.005 | -6 | 7 | -3.6*
O=C1CCN2C=Nc3cccc4ccc1c2c34 | 0.41 | -4 | 130*[fluorescence artefact?] | -8.5*
CCOC(=O)c1cnn(-c2nc(-c3cccc(F)c3)cs2)c1C(F)(F)F | -1.3 | -13 | 13 | 1.6
Cc1cc(C)cc(N(CC(=O)N2CCN(c3ccccc3)CC2)S(=O)(=O)c2c(C)noc2C)c1 | 0.41 | -4 | 1 | -2.1
O=C(NCc1ccc(F)cc1)N[C@@H](Cc1ccccc1)C(=O)O | -1.1 | nt | nt | -0.093
CC[C@H](C)[C@@H]1NC(=O)c2cc([N+](=O)[O-])cc(I)c2SC[C@@H](C(N)=O)NC(=O)[C@H](CCCCN)NC1=O | -1.2 | nt | nt | -0.0046
Cc1cc(N2CCN(c3ccccn3)CC2)n2cc(-c3ccccc3)nc2n1 | 1.5 | 16* | 4 | 1.4
COc1ccc(SC[C@H](Cc2ccccc2)N2CCN(C)CCC2=O)cc1 | 1.3 | nt | nt | 0.18
Cc1ccccc1-c1nc2ccccc2c(=O)n1C1CCS(=O)(=O)C1 (stereo unspecified) | -0.8 | -7 | 0 | 0.34
COc1cc(CCCN2C(=S)NC[C@@H]2Cc2ccccc2)cc(OC)c1OC | 3* | nt | nt | 0.91
